# MEKK2 WT-MEK5 = raises or lowers MEK5 binding to wildtype human MEKK2 PB1 domain; bead flow cytometry, Alexa488-MEK5 binding to MEKK2 WT; actives lie on both sides; binding response (% of control), % at 10 µM; Q9Y2U5; 290,000 compounds, 1.1% hits; AID 1531; in the data active means binding response below about 67% or above about 130%
# Apaf-1 inh = blocks human Apaf-1 apoptosome activity | O14727 | reconstituted apoptosome caspase-3 activity, DEVD-Rh110 fluorescence | inhibition, % at 20 µM | 330,000 compounds, 0.71% hits; active means inhibition of at least 40% at 20 µM
#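 System: reconstituted apoptosome with Apaf-1, cytochrome c, caspase-9, procaspase-3, dATP; Signal: Rh110 fluorescence intensity; Schedule: 30 min compound preincubation, 50 min activation, room temperature; Reagent: cytochrome c trigger plus (Z-DEVD)2-Rh110 caspase-3 substrate.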
# MEKK2 mut-MEK5 = signal of MEK5 binding to mutant human MEKK2 PB1 domain. bead flow cytometry, Alexa488-MEK5 binding to MEKK2 mutant. percent response, % at 10 µM. 290,000 compounds, 0.35% hits. AID 1530; in the data active means percent response above about 24%, passing the limit was not always enough
# MEKK3 PB1 HTS = MEKK3-MEK5 PB1 interaction, increase or decrease | Q99759 | bead-based flow cytometry, Alexa488-MEK5 binding to MEKK3; actives lie on both sides; 0 = blocked by unlabeled MEK5, 100 = vehicle | binding response (% of control), % at 10 µM | 290,000 compounds, 1.4% hits;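 active means binding response more than 3 SD above or below the average of its plate-row segment, actives on both sides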;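 further: Alexa488 bead fluorescence after subtracting the streptavidin-only scavenger bead signal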
# PREPL inh = inhibits the human prolyl oligopeptidase-like enzyme | inhibition, % at 5.96 µM | recombinant PREPL, fluorescence polarization activity-based probe | AID 2751 | Q4J6C6 | 320,000 compounds, 0.68% hits; in the data active means inhibition above about 43%
# UBC13 polyUb = inhibitors of human UBC13 polyubiquitin chain formation. TR-FRET. 330,000 compounds, 0.47% hits. inhibition, % at 20 µM. P61088; in the data active means inhibition above about 45%, passing the limit was not always enough
# Target sequence (P61088 whole entry, looked up): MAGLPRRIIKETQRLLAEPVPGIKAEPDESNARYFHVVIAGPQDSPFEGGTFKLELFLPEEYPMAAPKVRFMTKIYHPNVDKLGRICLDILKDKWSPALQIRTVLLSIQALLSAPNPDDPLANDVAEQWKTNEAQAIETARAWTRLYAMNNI
# Apaf-1 inh conf = Apaf-1 inhibition, single-dose confirmed; reconstituted apoptosome, caspase-3 DEVD-Rh110 fluorescence; shares compounds with Apaf-1 inh; AID 504614; 1,800 compounds, 25% hits; inhibition, % at 20 µM;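 active means mean inhibition of at least 40% at 20 µM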
# Rh110 quench = counter-screen for Apaf-1 inhibitors: fluorescence interference | shares compounds with Apaf-1 inh | Rh110 fluorescence interference, quenched caspase reaction | activation (fluorescence interference), % at 20 µM | 1,800 tested, under 10 active;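 active means signal rise of 40% or more at 20 µM, treated as a fluorescence artifact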
# Fluor interf inh = shows fluorescence interference in the Apaf-1 inhibitor assay format. fluorescence interference counterscreen, Apaf-1 assay format. shares compounds with Apaf-1 inh. 460 tested, under 10 active. IC50, µM; call rule not given here
# A number is an active result; . = inactive; / = not tested or not shown. A selection: hits, their analogues and other compounds. The true share with any hit is near 3.1%.
SMILES,MEKK2 WT-MEK5,Apaf-1 inh,MEKK2 mut-MEK5,MEKK3 PB1 HTS,PREPL inh,UBC13 polyUb,Apaf-1 inh conf,Rh110 quench,others
O=C(C1CCC(CNS(=O)(=O)c2cccs2)CC1)N1CCN(c2ccc(Cl)cc2)CC1 (centres undefined),.,.,.,.,.,.,/,/,
COc1ccc(CC(=O)Nc2ccc(S(=O)(=O)N(C)C3CCN(C)CC3)cc2)cc1,/,.,/,/,.,.,/,/,
CC(=O)Nc1cccc(C(=O)NC(C)c2ccc(-n3ccnc3)cc2)c1 (centres undefined),.,41,.,.,.,.,.,.,
CCC1CCCCN1C(=O)c1cc(S(=O)(=O)N2CCOCC2)ccc1C (centres undefined),/,.,/,/,.,.,/,/,
CCCc1nnc(SCC(=O)NC2CC2)n1C,.,.,.,.,.,.,/,/,
N#C/C(=C/c1ccc(N2CCCCC2)cc1)c1cccc(F)c1,.,.,.,.,.,.,/,/,
CN(C)CCCNC(=O)C[C@H]1C[C@H](C(=O)N2CCCCC2)[C@@]2(CCc3ccccc3)c3[nH]c4cc(-c5ccco5)ccc4c3CCN2C1=O,/,72,/,/,/,/,.,.,
CN(C)c1ccc(NC(=O)Oc2ccccc2)cc1,.,48.3,.,.,.,.,.,.,
O=C(NC(=S)N1CCCCC1)c1csc([N+](=O)[O-])c1,.,.,.,.,.,.,/,/,
O=C(COC(=O)Cc1n[nH]c(=O)c2ccccc12)NNC(=O)c1ccc(Cl)cc1,/,.,/,/,.,.,/,/,
CCCCNC(=O)C(CC)(ONc1ccccc1C(F)(F)F)c1ccccc1 (centres undefined),/,.,/,/,.,.,/,/,
CCOc1ccc(-n2c(=O)c3sccc3n(CC(=O)Nc3cccc(OC)c3)c2=O)cc1,.,.,.,.,.,.,/,/,
COc1ccc(CCNC(=O)c2c(-c3ccccc3Cl)noc2C)cc1,.,.,.,.,.,.,/,/,
Oc1c(Br)cc(Br)cc1C=Nc1ccc2[nH]ncc2c1,.,84,.,.,.,.,.,.,
CCN(CC)c1nc(N)c2c(N)nc(OC)cc2c1C#N,.,46.4,.,.,.,.,.,.,
Clc1ccc(N=c2ssnc2Cl)nc1,.,54.7,.,.,.,.,66.9,.,Fluor interf inh=.
CCOC(=O)c1c(N)n(CCOC(=O)c2cccs2)c2nc3ccccc3nc12,/,94.8,/,/,.,.,.,.,
Cc1ccc(-n2cc(CN3CCC(CO)(Cc4ccccc4)CC3)cn2)cc1,.,.,.,.,.,.,/,/,
COC(=O)c1c(C)oc(C)c1S(=O)(=O)NC(C)(C)C,.,.,.,.,.,.,/,/,
CCOc1ccc(NC(=O)c2c[nH]n3c(=O)cc(C4CCN(C(=O)OC(C)(C)C)CC4)nc23)cc1,.,40.4,.,.,.,.,.,.,
COC1=C(Nc2ccccc2OC)C(=O)c2ccccc2C1=O,.,54.5,.,.,.,.,.,.,
CCOc1cc2c(C#N)c(N3CCCCC3)nc(N)c2c(N)n1,.,96.8,.,.,.,.,.,.,
CCCCCCc1cc2cc(-c3nnc(-c4ccccc4OC)o3)c(=O)oc2cc1O,.,62,.,.,.,.,64,.,Fluor interf inh=.
C=CCn1c(SCC(=O)NCCc2ccccc2)nnc1C1CC1,/,42.4,/,/,.,.,.,.,
CCn1c(O)c(C=NCc2ccccc2)sc1=S,.,.,.,.,.,.,/,/,
SMILES,MEKK2 WT-MEK5,Apaf-1 inh,MEKK2 mut-MEK5,MEKK3 PB1 HTS,PREPL inh,UBC13 polyUb,Apaf-1 inh conf,Rh110 quench,others
CC(=O)Nc1ccc(C(=O)OCC(=O)N2CCC(Cc3ccccc3)CC2)cc1,/,.,/,/,.,.,/,/,
COn1c2c(c3c4nonc4ccc31)CCCC2,.,47,.,.,.,.,52,.,
COC(=O)/C(=C/Nc1ccccc1)[N+](=O)[O-],.,.,.,.,.,.,/,/,
CCOC(=O)Cc1csc(N/N=C\c2cccc(Br)c2)n1,/,.,/,/,.,.,/,/,
COc1ccc(N2CCN(S(=O)(=O)CCNC(=O)COc3cccc(OC)c3)CC2)cc1,.,.,.,.,.,.,/,/,
CN1/C(=C\C(=O)COC(=O)c2ccc([N+](=O)[O-])o2)C(C)(C)c2ccccc21,.,56.2,.,.,.,.,.,.,
Clc1ccc(C2=Nn3c(nnc3-c3n[nH]c4c3CCC4)SC2)cc1Cl,.,43,.,.,.,.,.,.,
COCCN(Cc1ccccc1)C(=O)C1CCN(S(=O)(=O)c2ccc3c(c2)OCCO3)CC1,/,49,/,/,.,.,.,.,
CCCCCN(C(=O)CCC(=O)OCC(=O)Nc1cccc(CC)c1)c1c(N)n(CCCC)c(=O)[nH]c1=O,/,.,/,/,.,.,/,/,
Cc1[nH]n(-c2ccccc2)c(=O)c1/C=N/N(C)c1ccccc1,.,79.8,.,.,.,.,.,.,
CN(CC(=O)Nc1cccc(F)c1)C(=O)c1sc2ccccc2c1Cl,/,57,/,/,.,.,.,.,
O=C(Nc1ccccc1)/C(=C/c1ccc(F)cc1)NC(=O)c1ccco1,.,.,.,.,.,.,/,/,
COc1ccc(CCNC(=O)c2nn(C)c3c2CS(=O)(=O)c2ccccc2-3)c(OC)c1,.,.,.,.,.,.,/,/,
CCC(C)(C)NC(=O)CCn1c(-c2ccccc2)cc(C(C)=O)c1C,.,.,.,.,.,.,/,/,
Cc1ccc(-c2nn3c(-c4ccco4)nnc3c3ccccc23)cc1S(=O)(=O)NCC1CCCO1 (centres undefined),.,66,.,.,.,.,83,.,Fluor interf inh=.
O=C(N/N=C/c1ccc(-c2ccccc2[N+](=O)[O-])o1)[C@H]1C[C@@H]1c1ccccc1,.,68,.,.,.,.,.,.,
O=C(Cn1c(CO)nc2ccccc21)Nc1ccc2c(c1)OCCCO2,/,.,/,/,.,.,/,/,
CN(C)S(=O)(=O)c1ccc(NC(=O)CN2CCCC2c2ccc3c(c2)OCCCO3)cc1 (centres undefined),/,45.8,/,/,.,.,.,.,
Cc1ccc(N(CC(=O)N/N=C/c2ccc(OC3CSC3)cc2)S(=O)(=O)c2ccccc2)c(C)c1,.,63,.,.,.,.,.,.,
O=S(=O)(Nc1ccc(N2CCCCC2)cc1)c1ccccc1F,.,.,.,.,.,.,/,/,
Clc1ccc(Sc2oc(/C=N/n3cnnc3)cc2Br)cc1,.,.,.,.,.,.,/,/,

# From PubChem BioAssay
